Results on 11 molecules are retold here after ChEMBL document CHEMBL1255192, “3-alkylthio-1,2,4-triazine dimers with potent antimalarial activity” (Bioorg Med Chem Lett, 2010).

As usually defined, the EC50 is the concentration at which the effect is half-maximal. A high value points to weaker potency. One may read the logD as lipophilicity at a set pH, counting ionised and neutral species. In general, solubility refers to the concentration that dissolves in the medium under given conditions. A lower solubility goes with little dissolved substance. As usually defined, the microsomal CLint is a measure of how fast metabolising enzymes remove a compound, apart from limits set by blood flow. A lower microsomal CLint goes with slow turnover.

The subject of one data set is HEK293. As to the kind of experiment: Cytotoxicity against HEK293 cells. To be noted: Homo sapiens. In kind it is cell-based. The method in brief:
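HEK 293 cell toxicity assay, with puromycin as the control. Read-out is EC50.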

Data set [1] deals with Plasmodium falciparum. Kind of data set: Antimalarial activity against Plasmodium falciparum 3D7 infected in human erythrocyte. Format: functional, organism-based. The method in brief: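 Asexual erythrocytic-stage culture of the P. falciparum 3D7 strain, with chloroquine as the reference control. Read-out is EC50.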
Data set [2] relates to Plasmodium falciparum. As to the kind of experiment: Antimalarial activity against Plasmodium falciparum Dd2 infected in human erythrocyte. In kind it is functional, organism-based. The method in brief:
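Chloroquine-resistant P. falciparum Dd2 grown at the erythrocytic stage, with chloroquine as the control. EC50 was determined.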

Data set [3] can be described thus: Distribution coefficient log D of the compound at pH 3. Format: physicochemical. Conditions: octanol/water. The method in brief: (§1)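 Log D at each pH was estimated by a chromatographic method.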
A short description of data set [4]: Solubility of the compound at pH 2. Format: physicochemical. To be noted: buffer.
A short description of data set [5]: Distribution coefficient log D of the compound at pH 7.4. In kind it is physicochemical. To be noted: octanol/water. The method in brief:
as §1

The nature of data set [6]: Intrinsic clearance in human liver microsomes. Format: ADME, Microsome. The method in brief:
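Compound was incubated with human liver microsomes. Parent loss and metabolites were followed by LCMS. Concentration versus time was fitted to exponential decay to get the first-order depletion rate constant, which gave in vitro CLint and a predicted hepatic extraction ratio.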
(In general: Liver microsomes are vesicles of endoplasmic reticulum, rich in cytochrome P450 enzymes.)

Data set [7] can be described thus: Solubility of the compound at pH 6.5. Format: physicochemical. Conditions: buffer.
The test system of a further data set is L6. Kind of data set: Cytotoxicity against rat L6 cells. Format: cell-based.

In brackets after ≈: the same amount, converted by molar mass. Bounds are passed on as bounds.

For `CCCSc1nncc(-c2cnnc(SCCC)n2)n1`, the EC50 in the data set on HEK293 was greater than 115 µM.

On to `CCN(CC)CCSc1nncc(-c2cnnc(SCCN(CC)CC)n2)n1`, for which the EC50 in the data set with Plasmodium falciparum [1] is 440 nM; with Plasmodium falciparum [2], 790 nM; in the data set on HEK293 it was 16 µM.

In turn, `CCSc1nncc(-c2cnnc(SCC)n2)n1` came in with an EC50 with HEK293 of 84 µM.

For `CCc1nncc(-c2cnnc(CC)n2)n1`, the logD in data set [3] and in data set [5] was 1.6 throughout. Moreover, the solubility came to 426 µM (≈ 92.1 µg/mL) in [4] and 311 µM (≈ 67.3 µg/mL) in data set [7]. Besides, the EC50 with Plasmodium falciparum [1] stood at 1600 nM. This molecule also gave a microsomal CLint in data set [6] of 11.7 µL/min/mg.

On to `CCN(CC)CCSc1nncc(-c2cnnc(SC)n2)n1`, for which the EC50 was found to be 23 nM in the data set with Plasmodium falciparum [1], 12 nM with Plasmodium falciparum [2] and 9 µM in the data set on HEK293.

Regarding `CCCCSc1nncc(-c2cnnc(SCCCC)n2)n1`, the EC50 in the data set on HEK293 is greater than 115 µM.

For the molecule `CSc1nncc(-c2cnnc(OCCN(C)C)n2)n1`, a half-maximal effect in the data set with HEK293 (EC50) was put at 24 µM.

`COc1nncc(-c2cnnc(SC)n2)n1`: the figures for the EC50 in the data set on HEK293 and with L6 were 18 µM and 33 µM, respectively.

For the molecule `CN(C)CCSc1nncc(-c2cnnc(SCCN(C)C)n2)n1`, the EC50 in the data set on Plasmodium falciparum [1] was found to be 470 nM; with Plasmodium falciparum [2] it was 620 nM; with HEK293, 25 µM.

Regarding `CSc1nncc(-c2cnnc(SC)n2)n1`, the logD in [3] and in data set [5] was 2.4 each time. For the same molecule, the solubility in data set [4] turned out to be 15.3 µM (≈ 3.86 µg/mL); in [7], 14.5 µM (≈ 3.66 µg/mL). In addition, a half-maximal effect with HEK293 (EC50) was put at 68 µM.

In the case of `COc1nncc(-c2cnnc(OC)n2)n1`, the EC50 with HEK293 came out at 36 µM.
